pIC50: −log10 of the molar value. Active and inactive are the calls of the source. The calls are words filed in the database; no cut-off is given here.
Columns and labels:
[1] = Cytotoxicity against human HuH7 cells assessed as growth inhibition after 3 days by XTT method; assay type: cell-based, Huh-7
Method in brief: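 Uninfected Huh-7 cells were seeded at 5 × 10^3 cells/well and treated for 3 days at 37 °C in humidified 5% CO2. Viability was read by XTT against a 0.1% DMSO control. CC50 was taken as the concentration giving 50% growth inhibition.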

[2] = Cytotoxicity against human HuH7 cells assessed as cell viability at 20 uM after 3 days by XTT method relative to control; assay type: cell-based, Huh-7; settings: read-out: Activity
Method in brief: (§1)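 Uninfected Huh-7 cells were seeded at 5 × 10^3 cells/well in maintenance medium. They were exposed to compound at 20 or 200 µM, diluted into medium from 10 mM DMSO stocks, with 0.1% DMSO as control. Incubation was 3 days at 37 °C in humidified 5% CO2. Viability was read by XTT, run in parallel with the antiviral assays.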

[3] = Selectivity index, ratio of CC50 for human HuH7 cells to IC50 for Fluc-tagged DENV2 strain 16681 infected in human HuH7 cells; assay type: toxicity, cell-based; settings: read-out: Ratio CC50/IC50
Method in brief: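 SI is calculated as CC50/IC50. CC50 is 50% growth inhibition of uninfected Huh-7 cells by XTT after 3 days. IC50 is 50% inhibition of DENV-2 replication in Huh-7-DV-Fluc replicon cells (2 × 10^4 cells/well), measured by firefly luciferase after 3 days of treatment with a 0.1% DMSO control.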

[4] = system: dengue virus type 2; experiment: Antiviral activity against Fluc-tagged DENV2 strain 16681 infected in human HuH7 cells assessed as inhibition of viral replication at 10 uM after 3 days by luciferase reporter gene assay relative to control; assay type: functional; settings: Thailand/16681/84, Huh-7, 72 h
Method in brief: (§2)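 Huh-7-DV-Fluc cells seeded at 2 × 10^4 per well, exposed to 1 or 10 µM for 3 days against a 0.1% DMSO control. Firefly luciferase activity (Bright-Glo) read as DENV-2 replication; percent inhibition relative to control.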

[5] = system: dengue virus type 2; experiment: Potency index, ratio of ribavirin IC50 to compound IC50 for antiviral activity against Fluc-tagged DENV2 strain 16681 infected in human HuH7 cells; assay type: functional, Thailand/16681/84
[6] = system: dengue virus type 2; experiment: Antiviral activity against Fluc-tagged DENV2 strain 16681 infected in human HuH7 cells assessed as inhibition of viral replication at 1 uM after 3 days by luciferase reporter gene assay relative to control; assay type: functional; settings: Thailand/16681/84, Huh-7, 72 h; method in brief: as §2
[7] = system: dengue virus type 2; experiment: Antiviral activity against Fluc-tagged DENV2 strain 16681 infected in human HuH7 cells after 3 days by luciferase reporter gene assay; assay type: functional, organism-based; settings: Thailand/16681/84, Huh-7, 72 h
[8] = Cytotoxicity against human HuH7 cells assessed as cell viability at 200 uM after 3 days by XTT method relative to control; assay type: cell-based, Huh-7; settings: read-out: Activity; method in brief: as §1
[9] = system: dengue virus type 1; experiment: Antiviral activity against Fluc-tagged DENV1 infected in human HuH7 cells after 3 days by luciferase reporter gene assay; assay type: functional, organism-based; settings: Huh-7, 72 h
[10] = system: dengue virus type 2; experiment: Antiviral activity against DENV2 strain 16681 infected in ICR suckling mouse assessed as protection against anorexia at 1 to 5 mg/kg, ip treated on day 1,3 and 5 post infection measured daily for 6 days; assay type: functional, organism-based; settings: Thailand/16681/84
Method in brief: (§3)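 Six-day-old ICR suckling mice, n = 5/group, given 2.5 × 10^5 pfu DENV-2 intracerebrally, then 1, 5, 10 or 20 mg/kg intraperitoneally at 1, 3 and 5 dpi. Controls were DENV plus ip saline, and 60 °C heat-inactivated DENV (mock). Survival, clinical score (paralysis, anorexia, asthenia) and body weight were recorded daily for 6 days.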

[11] = system: dengue virus type 2; experiment: Antiviral activity against Fluc-tagged DENV2 strain 16681 infected in human HuH7 cells assessed as reduction in viral replication by measuring NS2B protein expression at 0.5 to 5 uM after 3 days by immunoblot analysis; assay type: functional, organism-based; settings: Thailand/16681/84
Method in brief: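 DENV-2 (16681) replicating Huh-7 cells treated with 0.5, 1, 2.5 and 5 µM for 3 days; 0.1% DMSO mock. Whole-cell lysates immunoblotted overnight with rabbit polyclonal anti-NS2B (1:3000); GAPDH (1:10000) as loading control.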

[12] = system: dengue virus type 2; experiment: Antiviral activity against DENV2 strain 16681 infected in ICR suckling mouse assessed as protection against paralysis at 1 to 5 mg/kg, ip treated on day 1,3 and 5 post infection measured daily for 6 days; assay type: functional, organism-based; settings: Thailand/16681/84; method in brief: as §3
[13] = system: dengue virus type 2; experiment: Antiviral activity against Fluc-tagged DENV2 strain 16681 infected in human HuH7 cells assessed as reduction in viral replication by measuring NS5 gene expression at 0.5 to 5 uM after 3 days by RT-qPCR assay; assay type: functional, organism-based; settings: Thailand/16681/84
Method in brief: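 DENV-2 (16681) replicating Huh-7 cells exposed to 0.5, 1, 2.5 and 5 µM for 3 days; 0.1% DMSO mock. Total RNA analysed by RT-qPCR with NS5-targeted primers, normalised to cellular GAPDH mRNA; means ± SD of triplicate experiments.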

[14] = system: dengue virus type 3; experiment: Antiviral activity against Fluc-tagged DENV3 infected in human HuH7 cells after 3 days by luciferase reporter gene assay; assay type: functional, organism-based; settings: Huh-7, 72 h
[15] = system: dengue virus type 2; experiment: Antiviral activity against DENV2 strain 16681 infected in ICR suckling mouse assessed as protection against asthenia at 1 to 5 mg/kg, ip treated on day 1,3 and 5 post infection measured daily for 6 days; assay type: functional, organism-based; settings: Thailand/16681/84; method in brief: as §3
[16] = system: dengue virus type 4; experiment: Antiviral activity against Fluc-tagged DENV4 infected in human HuH7 cells after 3 days by luciferase reporter gene assay; assay type: functional, organism-based; settings: Huh-7, 72 h
[17] = system: dengue virus type 2; experiment: Antiviral activity against DENV2 strain 16681 infected in ICR suckling mouse assessed as protection against mouse death at 1 to 5 mg/kg, ip treated on day 1,3 and 5 post infection measured daily for 6 days; assay type: functional, organism-based; settings: Thailand/16681/84; method in brief: as §3

| Compound | viability at 72 h, 20 µM [2] [%] | inhibition at 10 µM [4] [%] | inhibition at 1 µM [6] [%] | viability at 72 h, 200 µM [8] [%] | further results |
| --- | --- | --- | --- | --- | --- |
| COc1ccc(-c2cc(-c3ccc4cc(F)ccc4n3)n(-c3ccc(OC)cc3)n2)cc1 | 95.8 | 65.7 | 46.9 | 98.4 | CC50 at 72 h [1]: > 200 µM; selectivity ratio [3]: > 183; Ratio IC50 [5]: 10; pIC50 [7]: 5.96 |
| COc1ccc(-c2cc(-c3ccc4cc(F)ccc4n3)n(-c3ccccc3)n2)cc1 | 104 | 8.09 | 5.31 | 98.9 |  |
| Fc1ccc2nc(-c3cc(-c4ccccc4)n(-c4ccccc4)n3)ccc2c1 | 124 | 15.3 | 5.21 | 115 |  |
| NS(=O)(=O)c1ccc(-n2nc(-c3ccccc3)cc2-c2ccc3cc(F)ccc3n2)cc1 | 89.2 | 11.8 | 4.52 | 83.6 |  |
| Fc1ccc(-c2cc(-c3ccc4cc(F)ccc4n3)n(-c3ccc(F)cc3)n2)cc1 | 95.3 | 22.4 | 8.91 | 86.5 |  |
| Fc1ccc(-c2cc(-c3ccc4cc(F)ccc4n3)nn2-c2ccccc2)cc1 | 88.3 | 6.14 | 3.58 | 89.7 |  |
| COc1ccc(-c2cc(-c3ccc4cc(F)ccc4n3)n(-c3ccc(F)cc3)n2)cc1 | 98.8 | 55.3 | 41.4 | 95.4 | CC50 at 72 h [1]: > 200 µM; selectivity ratio [3]: > 147; Ratio IC50 [5]: 10; pIC50 [7]: 5.87 |
| COc1ccc(-n2nc(-c3ccccc3)cc2-c2ccc3cc(F)ccc3n2)cc1 | 116 | 20.7 | 7.81 | 97.3 |  |
| Fc1ccc2nc(-c3cc(-c4ccccc4)nn3-c3ccccc3)ccc2c1 | 126 | 5.13 | 3.02 | 98.3 |  |
| COc1ccc(-c2cc(-c3ccc4cc(F)ccc4n3)nn2-c2ccccc2)cc1 | 95.6 | 7.15 | 4.14 | 93.7 |  |
| Fc1ccc(-c2cc(-c3ccc4cc(F)ccc4n3)n(-c3ccccc3)n2)cc1 | 88.1 | 25.4 | 11.2 | 87.5 |  |
| NC(=O)c1ncn([C@@H]2O[C@H](CO)[C@@H](O)[C@H]2O)n1 [RIBAVIRIN] |  | 32.5 | 10.1 | 26.8 | selectivity ratio [3]: 4.47 |
| NS(=O)(=O)c1ccc(-n2nc(-c3ccc(F)cc3)cc2-c2ccc3cc(F)ccc3n2)cc1 | 91.1 | 12.8 | 5.71 | 43 |  |
| Fc1ccc(-n2nc(-c3ccccc3)cc2-c2ccc3cc(F)ccc3n2)cc1 | 97.8 | 8.31 | 4.36 | 91.6 |  |
| COc1ccc(-c2cc(-c3ccc4cc(F)ccc4n3)n(-c3ccc(S(N)(=O)=O)cc3)n2)cc1 | 83.7 | 85.3 | 59 | 89.5 | CC50 at 72 h [1]: > 200 µM; pIC50 [9]: 5.92; Activity [10]: Active; selectivity ratio [3]: > 247; Activity [11]: Active; Activity [12]: Active; Ratio IC50 [5]: 10; Activity [13]: Active; pIC50 [14]: 6.14; Activity [15]: Active; pIC50 [16]: 5.81; Activity [17]: Active; pIC50 [7]: 6.09 |
| COc1ccc(-n2nc(-c3ccc(F)cc3)cc2-c2ccc3cc(F)ccc3n2)cc1 | 89.1 | 15.8 | 6.12 | 52.5 |  |
